Compound activity (PubChem BioAssay)
In the library only some 4.9% were active in any assay of this set; here they are far more common.
APP 5'UTR act – activates APP 5'UTR luciferase reporter | SH-SY5Y APP 5'UTR luciferase reporter, luminescence; zero percent = DMSO vehicle wells | AID 1276 | activation, % at 2 µM | actives 1% (n = 190,000);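 active = activation above a set limit, based on mean plus 3 SD of controls, cut at about 140% in these data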
STAT3 activator – increases IL-6 driven STAT3 reporter signal; actives 0.91% (n = 190,000); activation (% of control), % at 5.6 µM; U3A cells, IL-6 STAT3-luciferase reporter, luminescence; 100% = signal with IL-6 EC80 alone;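 active = activation above the screen-wide mean of compound activation plus 3 SD, cut at about 130% in these data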
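Material: STAT3-luciferase reporter U3A cells; Probe or stimulus: IL-6 (33 ng/mL); Incubation: compound pre-incubation 1 h before IL-6, then 6 h stimulation at 37 °C; Technique: luminescence from STAT3-driven luciferase reporter; Evaluation: % activation versus median of IL-6-stimulated wells; Controls: IL-6-only high control.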
STAT1 blocker – inhibitors of IFN-gamma induced STAT1 signaling. AID 920. NIH 3T3 STAT1-luciferase reporter, luminescence. actives 0.35% (n = 200,000). inhibition, % at 5.5 µM;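 active = inhibition above a set limit, the mean inhibition across all tested compounds plus 3 SD, cut at about 34% in these data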
STAT1 act – increases IFN-gamma driven STAT1 reporter signal; AID 932; NIH 3T3 STAT1-luciferase reporter, luminescence; 100% = IFN-gamma alone, no compound; activation (% of control), % at 5.5 µM; actives 2.6% (n = 200,000);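 active = activation above the screen-wide mean activation plus 3 SD, cut at about 130% in these data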
STAT3 inh – inhibitors of IL-6 induced STAT3 signaling; U3A cells, IL-6 STAT3-luciferase reporter, luminescence; host cell line lacks STAT1; inhibition, % at 5.5 µM; actives 0.89% (n = 190,000);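 active = inhibition above the mean inhibition across all screened compounds plus 3 SD, cut at about 44% in these data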
NF-kB expr up – NF-kB expression increase, human neuronal cells. NF-kB reporter expression; hits give high values. fold change at 12.5 µM. actives 1.6% (n = 190,000). AID 1239; in the data active = fold change above about 3.3
A number is an active result; . = inactive; / = no result given.

SMILES	APP 5'UTR act	STAT3 activator	STAT1 blocker	STAT1 act	STAT3 inh	NF-kB expr up
N#CCCN(C(=O)COC(=O)c1ccc2c(=O)n3c(nc2c1)CCC3)c1ccc(F)cc1	.	.	.	.	.	.
Cc1cccc(C(=O)NC2=NCCS2)c1	138.9	.	.	.	.	3.32
O=C(Nc1ccccc1)c1nsnc1C(=O)Nc1ccccc1	.	.	.	.	.	.
CC(=O)Nc1ccc(Sc2ncnc3scc(-c4ccccc4)c23)cc1	.	.	.	.	.	.
O=C(CCN1C(=O)c2cccc3cccc(c23)C1=O)N1CCOCC1	.	.	.	129	.	.
CCOc1ccc(/C=N/OC(C)C(=O)NCc2ccc3c(c2)OCO3)cc1 (configuration not stated)	.	.	.	.	.	.
Cc1ccc(Oc2ccc(NC(=O)c3ccco3)cc2)cc1	.	.	.	.	.	.
N/C(=N\OC(=O)c1cc(Cl)ccc1Cl)c1ccccn1	172	.	.	.	.	.
CC(C)CC(C(=O)N1CCc2ccccc2C1)N1C(=O)c2ccccc2C1=O (configuration not stated)	.	134	.	.	.	.
O=C(c1ccco1)N1CCN(Cc2nc(-c3cccs3)no2)CC1	.	.	.	.	.	.
Cc1ccc(NC(=O)/C=C/c2ccco2)nc1	.	.	.	147.4	.	.
O=C(NCCCN1CCOCC1)c1cc(-c2ccccc2)on1	.	.	.	.	.	5.51
O=C(COC(=O)CNC(=O)c1ccccc1)Nc1ccc(Cl)cc1C(F)(F)F	.	.	.	.	.	.
O=C(/C=C/c1ccc(Br)cc1)NC(=O)c1ccccc1O	.	.	.	.	.	3.88
Cc1nc(SCc2ccccc2)nc2c1CCC2	.	.	.	147.8	.	.
CN(C)c1ccc(CC(=O)c2nc3ccccc3s2)cc1	.	.	.	134	.	.
CC(=O)Nc1ccc(S(=O)(=O)N2CCN(c3cnn(C)c(=O)c3Cl)CC2)cc1	.	.	.	.	.	.
Brc1ccccc1C1CC(c2ccccc2)=Nc2ccccc2N1 (configuration not stated)	149	.	.	135	.	.
Cc1cc(C(=O)CN2CCCC(C)C2)c(C)n1-c1ccc(F)cc1 (configuration not stated)	.	.	.	142.7	.	.
Brc1ccc(/C=N/Nc2ccccn2)cc1	.	.	.	138	.	.
O=C(O)C/C=C(/NC(=O)OCc1ccccc1)C(=O)OCc1ccccc1	.	.	.	.	.	.
O=C(COC(=O)c1n[nH]c2ccccc12)Nc1ccccc1	.	.	.	132.9	.	.
Cc1nn(-c2ccc(Cl)c(Cl)c2Cl)c(=O)c2ccccc12	.	.	.	.	.	.
NC(=O)c1cc(C(=O)c2ccccc2Cl)c[nH]1	.	.	.	.	.	.
COc1ccccc1-c1cc(C(=O)NCCc2ccccc2)no1	.	.	.	.	.	3.75
SMILES	APP 5'UTR act	STAT3 activator	STAT1 blocker	STAT1 act	STAT3 inh	NF-kB expr up
O=C(Nc1ccc([N+](=O)[O-])cn1)c1ccc2c(c1)OCO2	.	.	.	135	.	.
COc1ccccc1-n1cc(C(=O)NCC(=O)N2CCN(c3ccccc3)CC2)c2ccccc2c1=O	.	.	.	136	.	.
Cc1c(-c2ccc(Br)cc2)nc2ccccn12	.	.	.	148	.	.
CN1/C(=C\C(=O)C[n+]2cccc(C(N)=O)c2)C(C)(C)c2ccccc21	.	.	.	.	.	.
O=C(Nc1cccc(S(=O)(=O)Nc2ccc(Cl)cc2)c1)c1cc2c(s1)CCCC2	.	.	.	.	.	.
O=C1c2ccccc2CN1CCSC(=S)N1CCOCC1	.	.	.	130	.	.
CC(C)Cn1c(=S)[nH]c2cc(Cl)ccc21	.	.	.	.	.	.
CCOc1ccc2nc(NC(=O)C3CCCO3)sc2c1 (configuration not stated)	158	.	.	140	.	4.7
CCC(=O)NC1(Cc2ccc(O)cc2)CCCCC1	.	.	.	.	.	.
N/C(=N\OC(=O)c1cccs1)c1cccc(Br)c1	.	.	.	136	.	.
Cn1cc(C(=O)Nc2ccc3c(c2)CCC3)cn1	.	.	.	.	.	.
O=C(N/N=C/c1ccco1)c1cccc(N2Cc3ccccc3C2)c1	.	/	.	.	/	.
CCOc1cc(S(=O)(=O)n2ccnc2)ccc1Br	.	.	.	.	.	.
C1=C(c2cccc3ccccc23)N2CCN=C2S1	.	150.4	.	.	.	.
Cc1ccc(C2CC(C(F)(F)F)n3nc(C(=O)NCc4c(C)nn(C)c4C)c(Cl)c3N2)cc1 (configuration not stated)	.	.	59	.	60	.
CCOc1ccc(C2=Nn3c(nnc3-c3ccccc3OC)SC2)cc1	.	145.5	.	.	.	.
O=C(N=Nc1c(O)[nH]c2ccccc12)c1cc(NS(=O)(=O)c2cccs2)cc(NS(=O)(=O)c2cccs2)c1	.	.	.	.	.	.
COc1ccc(S(=O)(=O)N/N=c2\oc3c(OC)cccc3cc2S(=O)(=O)c2ccc(C)cc2)cc1OC	.	.	.	.	.	.
O=C1C2C3C=CC(C4CC34)C2C(=O)N1/N=C/c1ccc([N+](=O)[O-])s1 (configuration not stated)	.	.	.	.	.	.
N/C(=N\OC(=O)c1ccccc1)c1ccccn1	150	.	71	.	72	.
O=C(O)C(Cc1ccccc1)N1C(=O)c2ccccc2C1=O (configuration not stated)	.	.	.	.	.	.
CCn1c(C)nc2cc(C(=O)N/N=C/c3ccccc3)ccc21	.	.	.	144.8	.	.
O=c1sc(Nc2ccccc2)nc2ccccc12	.	.	.	.	.	.
Cc1ccc(-n2nc(C)cc2Nc2ncc(Cl)cc2Cl)cc1	.	135	.	.	.	.
CC1Cc2ccccc2N1C(=O)CSc1ncc(-c2ccc(F)cc2)n1C (configuration not stated)	.	.	.	133	.	.
SMILES	APP 5'UTR act	STAT3 activator	STAT1 blocker	STAT1 act	STAT3 inh	NF-kB expr up
COc1ccc(-c2cc(-c3cc(C)ccc3O)[nH]n2)cc1	.	139.6	.	146.3	.	17.7
CC(NC(=O)CCc1nnc(CCCc2ccccc2)o1)c1ccccc1 (configuration not stated)	.	.	.	.	.	.
c1ccc(Oc2ccc3ccccc3n2)cc1	.	.	.	136	.	.
COC(=O)Nc1ccc2c(c1)OCO2	.	.	.	.	.	.
Cc1ccccc1N(CC(=O)Nc1ccc(F)cc1)S(C)(=O)=O	.	.	.	.	.	.
Cc1ccc2nc(-c3ccc(N4C(=N)SC5CS(=O)(=O)CC54)cc3)sc2c1 (configuration not stated)	.	.	.	130.0	.	.
O=C1c2ccccc2CN1CCNC(=S)NC1CCCCC1	.	.	.	.	.	.
Cc1nc(SCC(=O)Nc2nc3ccccc3s2)c(C#N)c(C)c1C	.	.	58	.	88	.
CCOCc1c(C(=O)NC2CCCCCC2)oc2ccccc12	.	.	.	.	.	.
CCCCNC(=O)Nc1nc2ccc(CC)cc2s1	.	.	.	144	.	.
COc1cc(/C=N/NC(=O)c2cc(-c3cccn3C)n[nH]2)cc(OC)c1OC	.	134	.	.	.	.
